Measurements gathered from unrelated publications.
Lines come from different studies, so protocols differ.
Organism: Leishmania major
Effect on: parasite growth
Notes: promastigote

Compound	method	time	quantity	value
CCCc1cn(CCN2CCN(C(=O)c3c(C)nc4ccc(Cl)cn34)CC2)nn1	resazurin	72 h	IC50	475 µM
O=S(=O)(c1ccc(-c2ccc3ncnc(Nc4ccc(OCc5ccccc5)c(Cl)c4)c3c2)cc1)N1CCOCC1	resazurin	–	EC50	470 nM
CC1(C)OB(CC2c3ccccc3C(=O)N2C2CCCCC2)OC1(C)C (stereo not drawn)	–	–	IC50	11.5 µM
CCCCCCCCCc1cn(CCN2CCN(C(=O)c3c(C)nc4ccc(Cl)cn34)CC2)nn1	resazurin	72 h	IC50	62 µM
CC(=O)Oc1ccc(-c2oc3cc(OC(C)=O)cc(O)c3c(=O)c2OC(C)=O)cc1	–	48 h	IC50	14.9 µM
C[C@@H]1[C@H](O)[C@@H](C)/C=C/C=C/C=C/C=C/C=C/C=C/C=C/[C@H](O[C@@H]2O[C@H](C)[C@@H](O)[C@H](N)[C@@H]2O)C[C@@H]2O[C@](O)(C[C@@H](O)C[C@@H](O)[C@H](O)CC[C@@H](O)C[C@@H](O)CC(=O)O[C@H]1C)C[C@H](O)[C@H]2C(=O)O	–	–	IC50	0.83 µM
C[C@@H]1[C@H](O)[C@@H](C)/C=C/C=C/C=C/C=C/C=C/C=C/C=C/[C@H](O[C@@H]2O[C@H](C)[C@@H](O)[C@H](N)[C@@H]2O)C[C@@H]2O[C@](O)(C[C@@H](O)C[C@@H](O)[C@H](O)CC[C@@H](O)C[C@@H](O)CC(=O)O[C@H]1C)C[C@H](O)[C@H]2C(=O)O	–	24 h	IC50	0.243 µM
Cc1nc2ccc(Cl)cn2c1C(=O)N1CCN(Cc2cn(-c3cccc(Cl)c3)nn2)CC1	resazurin	72 h	IC50	47.1 µM
C[C@@H]1[C@H](O)[C@@H](C)/C=C/C=C/C=C/C=C/C=C/C=C/C=C/[C@H](O[C@@H]2O[C@H](C)[C@@H](O)[C@H](N)[C@@H]2O)C[C@@H]2O[C@](O)(C[C@@H](O)C[C@@H](O)[C@H](O)CC[C@@H](O)C[C@@H](O)CC(=O)O[C@H]1C)C[C@H](O)[C@H]2C(=O)O	–	48 h	IC50	3.68 µM
